# OXTR potentiate = human OXTR potentiators, primary screen, fluorescence, CHO-OTR cells, Fluo-8 calcium; Oxytocin receptor (Homo sapiens), P30559; hit rate 0.061% among 320,000; Fluo-8 calcium fluorescence, potentiator mode; 0% = oxytocin EC15, 100% = EC100; activation, % at 3 µM;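 active = activation above that plate's cutoff, the mean activation of tested compounds plus 3 SD, cut at about 6.6% in these data, passing the limit was not always enough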;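 also: 100% uses oxytocin at 75 nM as the full agonist control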
#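 test system = CHO-OTR cells, human receptor | compound = single-point 3.0 µM | schedule = 6 min compound pre-incubation at room temperature, 100 s kinetic read | signal = Fluo-8 no-wash calcium dye fluorescence, excitation 470-495 nm, emission 515-575 nm | repeats = single well per compound, singlicate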
# OX1R antag-1 = antagonists of human orexin 1 receptor (OX1R). Orexin/Hypocretin receptor type 1 (Homo sapiens), O43613. OX1R-expressing cells, FRET antagonist read-out. inhibition, % at 6.6 µM. hit rate 1.8% among 330,000. AID 485270, 2010; in the data active = inhibition mostly above about 38%, no sharp cut-off; inactive = mostly below about 40%;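 also: 0% = agonist challenge alone and 100% = reference antagonist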
# Target sequence (O43613 whole entry, looked up): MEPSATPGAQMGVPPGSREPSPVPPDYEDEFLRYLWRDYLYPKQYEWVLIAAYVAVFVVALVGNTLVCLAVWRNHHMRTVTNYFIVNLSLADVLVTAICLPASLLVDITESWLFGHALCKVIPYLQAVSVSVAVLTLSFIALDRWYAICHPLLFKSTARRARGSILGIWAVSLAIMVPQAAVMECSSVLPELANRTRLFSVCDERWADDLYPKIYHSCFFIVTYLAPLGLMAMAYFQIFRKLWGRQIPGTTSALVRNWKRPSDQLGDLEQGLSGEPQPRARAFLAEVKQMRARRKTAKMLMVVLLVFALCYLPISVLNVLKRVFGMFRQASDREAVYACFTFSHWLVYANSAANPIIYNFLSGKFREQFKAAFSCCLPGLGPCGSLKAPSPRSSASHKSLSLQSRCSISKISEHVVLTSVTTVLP
# CHO parental Ca = ATP-evoked calcium signal inhibitors, parental CHO, primary screen, counter-screen for OX1R antagonist project, cell-based, fluorescence, Fluo-8 calcium dye | parental CHO-K1, ATP-induced calcium, Fluo-8 fluorescence | inhibition, % at 5.6 µM | hit rate 0.63% among 330,000 | AID 463079, 2010;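 active = inhibition above that plate's mean sample inhibition plus 3 SD, cut at about 26% in these data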;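 also: 0% = ATP-challenged DMSO wells and 100% = DMSO wells without ATP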
#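 test system = CHO parental line | reagent = ATP stimulus | measured by = intracellular calcium via Fluo-8 no-wash fluorescent dye | control set = ATP and no-ATP DMSO wells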
# OX1R antag-2 = OX1R (HCRTR1) antagonists, primary screen, fluorescence, CHO/OX1R cells, Fluo-8 calcium, orexin A; Orexin/Hypocretin receptor type 1 (Homo sapiens), O43613; inhibition, % at 5 µM; AID 434989, 2010; hit rate 0.43% among 330,000; Fluo-8 calcium fluorescence;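 active = inhibition above its plate's threshold, mean inhibition of all tested compounds on the plate plus 3 SD, cut at about 37% in these data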;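 also: 0% = orexin A challenge wells and 100% = SB-334867-A antagonist wells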
# V1R ag counter = agonists of human V1a receptor, primary screen, counter-screen for OXTR agonist project, fluorescence, CHO-V1R cells; AID 2797, 2010; Fluo-8 calcium fluorescence, agonist mode; 0% DMSO, 100% 3 nM vasopressin; activation, % at 3 µM; hit rate 0.25% among 320,000;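 active = activation above the mean activation of all tested compounds plus 3 SD, per screening run, cut at about 20% in these data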;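 also: signal is peak over basal fluorescence ratio across a 100 second FLIPR read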
# OXTR ag = human OXTR agonists, primary screen, fluorescence, CHO-OTR cells, Fluo-8 calcium; Oxytocin receptor (Homo sapiens), P30559; Fluo-8 calcium fluorescence; normalized: DMSO 0%, oxytocin 100%; activation, % at 3 µM; hit rate 0.32% among 320,000; AID 2435, 2010;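 active = activation above the mean of all tested compounds plus 3 SD, cutoff set per screening run, cut at about 20% in these data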;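 also: peak over basal fluorescence ratio from a 100 s FLIPR kinetic read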
# * hit, by the source's call. Sampled rows, rich in hits. Any-hit rate of the full collection: about 2.7%.
SMILES,OXTR potentiate,OX1R antag-1,CHO parental Ca,OX1R antag-2,V1R ag counter,OXTR ag
Cc1ccc(-n2nnc3c(=O)n(CC(=O)NCc4ccccc4)cnc32)cc1,-2,14,42*,-4,1,-1
Cn1cc(SCC(=O)NCCc2ccccc2)c2ccccc21,-7,10,-17,-18,-2,-2
CCOc1ncccc1C(=O)OCC(=O)NCc1ccccc1,-5,17,-2,11,0,1
N#CC1(NC(=O)CN2C(=O)c3ccc([N+](=O)[O-])cc3C2=O)CCCCC1,3,53*,-8,-13,0,0
CCCCC(=O)Nc1ncc(S(=O)(=O)c2ccc([N+](=O)[O-])cc2)s1,-10,11,0,5,16,16
O=C(NCCS(=O)(=O)N1CCN(c2ccccc2F)CC1)c1ccc2c(c1)OCO2,-6,7,-28,-7,3,2
Cc1ccccc1OCCNc1cc(N2CCCCC2)ccc1[N+](=O)[O-],-11,18,37*,-4,1,-1
CC(=O)Nc1cccc(NC(=O)CSc2nnc3ccc(-c4ccncc4)nn23)c1,1,67*,1,-12,0,1
Cc1cc(C)nc(NC(=O)c2ccc(C)c([N+](=O)[O-])c2)n1,-3,65,-9,-4,0,-1
Cc1ccc(-n2c(=O)c(C#N)cc3c(=O)n4ccccc4nc32)cc1,3,34,-3,-14,1,1
COc1cccc(CN2CC(C(=O)NCc3ncc(C)[nH]3)CCC2=O)c1 (stereo unspecified),-2,15,-2,1,1,0
CCCCCCCCCCOC(=O)Cn1c(COc2ccccc2)[n+](C)c2ccccc21,-14,11,62*,73*,53*,27*
COc1cccc(N2CCN(C(=O)C3CCC(=O)N(C4CCCCCC4)C3)CC2)c1 (stereo unspecified),-2,21,-10,-23,10,3
CCCn1c(CN2CCN(c3cccc(Cl)c3)CC2)nc2c1c(=O)n(C)c(=O)n2C,-7,21,33*,-25,6,7
COc1ccc(NC(=S)N/N=C/c2cccn2Cc2ccc(F)cc2)cc1,-25,37,-16,-14,-2,-2
CCC(C)N1CCC(Oc2ccc(C(=O)NCc3ccccn3)cc2)CC1 (stereo unspecified),-4,16,3,-10,2,1
COCCCN1C(=O)c2ccc(C(=O)OCC(=O)N3CCN(c4ccccc4)CC3)cc2C1=O,-3,46*,-3,2,3,0
Cn1c(N)c(C(=O)COC(=O)c2ccccc2C(=O)c2ccc(Cl)c([N+](=O)[O-])c2)c(=O)n(C)c1=O,-7,36*,-2,12,1,0
CCOC(=O)N1CCN(C(=O)COc2ccc(Cl)c(C)c2)CC1,-18,7,0,-14,1,0
CCOC(=O)c1[nH]c2ccc(OC)cc2c1NC(=S)N1CCN(c2ccccc2OC)CC1,-10,12,-23,-36,1,1
CC(=O)Nc1ccc([N+](=O)[O-])cn1,-2,76*,-7,-17,0,1
COc1cc(/C(C)=C/c2ccccc2)c2c(c1)oc1ccccc12,-4,32,-20,-33,0,1
O=C(COC(=O)C1CC(=O)N(Cc2ccco2)C1)Nc1nc(-c2ccc(F)cc2)cs1 (stereo unspecified),-11,7,-3,-8,6,7
COC(=O)c1cc(C(=O)OCC(=O)NNC(=O)c2cccs2)cc([N+](=O)[O-])c1,-3,60*,-9,-17,0,1
C=CCOc1ccc(/C=N/NC(=O)c2cc3c(OC)cc(OC)cc3[nH]2)cc1,-13,48*,-20,14,2,1
SMILES,OXTR potentiate,OX1R antag-1,CHO parental Ca,OX1R antag-2,V1R ag counter,OXTR ag
O=[N+]([O-])c1ccc(-c2ccc(S(=O)(=O)NCCN3CCCC3)cc2)cc1,-22,59*,-8,4,8,10
O=C(OCC(=O)N1CCCC1)c1ccc(Cl)c([N+](=O)[O-])c1,-13,65*,-2,1,0,0
COc1ccc(NC(=O)CSc2nnc3ccc(-c4ccncc4)nn23)cc1OC,-17,27,-7,-19,-1,0
COc1ccc(NC(=O)CCCSc2nc(-c3ccco3)cc(C(F)(F)F)n2)cc1OC,-13,66*,-13,-10,1,-1
O=C(Nc1ccc(Br)cc1)c1cc([N+](=O)[O-])cc([N+](=O)[O-])c1,-8,28,6,-12,8,5
O=[N+]([O-])c1ccc(SCc2ccncc2)nc1,2,34,3,7,0,0
Cc1ccc(C(C(=O)NC2CCCC2)N(CCCO)C(=O)Cn2nnc(-c3ccc(C)o3)n2)cc1 (stereo unspecified),-6,24,-10,-29,1,0
CC(C)CC1(C(=O)NCc2cc(F)cc(C(F)(F)F)c2)C=CCN1C(=O)c1ccccc1 (stereo unspecified),-9,9,-27,-15,-2,-1
O=C(Nc1ccc(Cl)cc1)c1ccc(S(=O)(=O)N2CCOCC2)cc1,-12,8,1,5,8,7
O=[N+]([O-])c1ccc(-c2nc(-c3ccncc3)no2)cc1,-1,64*,-18,-4,0,-1
N#Cc1cc(C(=O)c2ccccc2O)cn(-c2nccs2)c1=O,-12,8,31,40,55*,90*
COc1cc(/C(C)=N/N2CCN(c3ccccc3OC)CC2)ccc1O,3,1,-7,-11,0,-1
COc1ccccc1-c1c(-c2ccc(OCC(=O)NN)cc2O)n[nH]c1C(F)(F)F,-1,-1,-24,-14,0,0
O=C(CN(Cc1ccco1)Cc1ccco1)Nc1cc(S(=O)(=O)N2CCCCC2)ccc1Cl,-10,10,48*,74*,4,0
O=C(O)c1cnc(-c2ccccc2)nc1-c1ccccc1,-17,62*,-9,3,1,0
CSc1ccccc1NC(=O)c1cc(-c2ccco2)on1,-2,66*,-2,-7,-1,-1
O=C1CCN(S(=O)(=O)c2cc(C(F)(F)F)ccc2Cl)CC1,-2,0,5,-5,0,0
O=C(CSc1nc2ccc(Cl)cc2[nH]1)NC1CCCc2ccccc21 (stereo unspecified),-7,73*,-1,-10,0,-2
CC(C)(CC(=O)N1CCN(c2ccc(Cl)cc2)CC1)CC1=NS(=O)(=O)c2ccccc2N1,-26,48,75*,46,12,10
COc1cccc(OC)c1C(=O)Nc1ccc2c3c(cccc13)CC2,-4,29,-19,-27,2,-1

# Screening data deposited in PubChem BioAssay by The Scripps Research Institute Molecular Screening Center.
